Measurements from ChEMBL document CHEMBL2176952, “Anticancer activity and cellular repression of c-MYC by the G-quadruplex-stabilizing 11-piperazinylquindoline is not dependent on direct targeting of the G-quadruplex in the c-MYC promoter” (J Med Chem, 2012).
The source made the active and inactive calls. No cut-off for these calls is given here.

Columns and labels:
Nucleic Acid [1] = experiment: Thermal stability of c-MYC G-quadruplex DNA assessed as change in melting temperature at DNA:compound ratio 1:1 by spectropolarimeter analysis; type: nucleic-acid assay
In short: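 c-MYC G-quadruplex at 5 μM in 50 mM Tris-HCl pH 7.4, held 10 min at 25 °C, heated 10 min at 95 °C and air-cooled over ~30 min. Compound then added at 1 equivalent. Melting followed by CD spectropolarimetry; ΔTm = Tm with compound minus Tm of control.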

HCT-116 [2] = experiment: Cytotoxicity against human HCT116 cells after 96 hrs by MTS assay; type: functional, cell-based; conditions: HCT-116, 96 h
In short: (§1)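 MTS viability after 96 h exposure. HCT-116 grown in DMEM, Raji in RPMI-1640, each with 10% FBS and penicillin/streptomycin at 37 °C, 5% CO2, kept in exponential growth. Compound spanned a 5–6 log range in 0.5 log steps. IC50 from non-linear regression; biological triplicates.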

Raji = experiment: Cytotoxicity against human Raji cells after 96 hrs by MTS assay; type: functional, cell-based; in short: as §1
CA46 = experiment: Cytotoxicity against human CA46 cells after 24 hrs by MTS assay; type: functional, cell-based; conditions: CA46, 24 h
Nucleic Acid [3] = experiment: Binding affinity to PDGFRbeta G-quadruplex DNA at 2 uM after 48 hrs by competition dialysis method; type: nucleic-acid assay
In short: (§2)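 DNA at 75 μM in 50 mM Tris-HCl with 25 mM KCl. Duplexes annealed by heating to 95 °C then slow cooling at 1 °C/min. G-quadruplexes formed by 95 °C for 10 min with rapid air cooling, topology checked by CD. Dialysed 48 h in a cold room against BPES with 25 mM KCl and 2 μM compound. Bound compound measured by UV absorbance against a standard curve, expressed per binding site. Run in duplicate.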

Nucleic Acid [4] = experiment: Binding affinity to c-MYC G-quadruplex DNA in human HCT116 cells assessed as decrease in c-MYC mRNA expression at 31 uM at 6 hrs by RT-PCR analysis; type: cell-based; conditions: HCT-116
Nucleic Acid [5] = experiment: Binding affinity to hTERT G-quadruplex DNA in human HCT116 cells assessed as downregulation of hTERT mRNA expression at 31 uM at 6 hrs by RT-PCR analysis; type: cell-based; conditions: HCT-116
Nucleic Acid [6] = experiment: Binding affinity to PDGFRbeta G-quadruplex DNA in human HCT116 cells assessed as downregulation of PDGFRbeta mRNA expression at 31 uM at 6 hrs by RT-PCR analysis; type: cell-based; conditions: HCT-116
HCT-116 [7] = experiment: Cytotoxicity against human HCT116 cells after 24 hrs by MTS assay; type: functional, cell-based; conditions: HCT-116, 24 h
Nucleic Acid [8] = experiment: Binding affinity to HIF1alpha G-quadruplex DNA in human HCT116 cells assessed as change in HIF1alpha mRNA expression at 31 uM up to 48 hrs by RT-PCR analysis; type: cell-based; conditions: HCT-116
Nucleic Acid [9] = experiment: Binding affinity to dGdC DNA at 2 uM after 48 hrs by competition dialysis method; type: nucleic-acid assay; in short: as §2
Nucleic Acid [10] = experiment: Binding affinity to c-MYC G-quadruplex DNA in human HCT116 cells assessed as decrease in c-MYC mRNA expression at 31 uM at 48 hrs by RT-PCR analysis; type: cell-based; conditions: HCT-116
Nucleic Acid [11] = experiment: Binding affinity to hTERT G-quadruplex DNA in human HCT116 cells assessed as downregulation of hTERT mRNA expression at 31 uM at 24 hrs by RT-PCR analysis; type: cell-based; conditions: HCT-116
Nucleic Acid [12] = experiment: Binding affinity to PDGFRbeta G-quadruplex DNA in human HCT116 cells assessed as downregulation of PDGFRbeta mRNA expression at 31 uM at 24 hrs by RT-PCR analysis; type: cell-based; conditions: HCT-116
HCT-116 [13] = experiment: Increase in VEGFA G-quadruplex DNA expression in human HCT116 cells by qPCR analysis; type: functional, cell-based
Nucleic Acid [14] = experiment: Decrease of c-MYC G-quadruplex DNA-mediated c-MYC expression in exon1 in human CA46 cells at 2.8 uM at 48 hrs by exon-specific assay; type: cell-based
Nucleic Acid [15] = experiment: Binding affinity to dAdT DNA at 2 uM after 48 hrs by competition dialysis method; type: nucleic-acid assay; in short: as §2
Nucleic Acid [16] = experiment: Binding affinity to PDGFRbeta G-quadruplex DNA in human HCT116 cells assessed as downregulation of PDGFRbeta mRNA expression at 31 uM at 48 hrs by RT-PCR analysis; type: cell-based; conditions: HCT-116
Nucleic Acid [17] = experiment: Binding affinity to HIF1alpha G-quadruplex DNA at 2 uM after 48 hrs by competition dialysis method; type: nucleic-acid assay; in short: as §2
Nucleic Acid [18] = experiment: Binding affinity to HIF1alpha G-quadruplex DNA in human HCT116 cells assessed as change in HIF1alpha mRNA expression at 23 uM up to 48 hrs by RT-PCR analysis; type: cell-based; conditions: HCT-116
Nucleic Acid [19] = experiment: Decrease of c-MYC G-quadruplex DNA-mediated c-MYC expression in exon1 in human CA46 cells at 2.8 uM at 24 hrs by exon-specific assay; type: cell-based
Nucleic Acid [20] = experiment: Decrease of c-MYC G-quadruplex DNA-mediated c-MYC expression in exon1 in human CA46 cells at 2.8 uM at 6 hrs by exon-specific assay; type: cell-based
Nucleic Acid [21] = experiment: Binding affinity to hTERT G-quadruplex DNA in human HCT116 cells assessed as downregulation of hTERT mRNA expression at 31 uM at 48 hrs by RT-PCR analysis; type: cell-based; conditions: HCT-116
Nucleic Acid [22] = experiment: Binding affinity to hTERT G-quadruplex DNA at 2 uM after 48 hrs by competition dialysis method; type: nucleic-acid assay; in short: as §2
Nucleic Acid [23] = experiment: Binding affinity to c-MYC G-quadruplex DNA in human HCT116 cells assessed as decrease in c-MYC mRNA expression at 23 uM from 6 to 48 hrs by RT-PCR analysis; type: cell-based; conditions: HCT-116
Nucleic Acid [24] = experiment: Decrease of c-MYC G-quadruplex DNA-mediated c-MYC expression in exon1 in human CA46 cells at 19.4 uM at 48 hrs by exon-specific assay; type: cell-based
Nucleic Acid [25] = experiment: Binding affinity to c-MYC G-quadruplex DNA at 2 uM after 48 hrs by competition dialysis method; type: nucleic-acid assay; in short: as §2
Nucleic Acid [26] = experiment: Binding affinity to hTERT G-quadruplex DNA in human HCT116 cells assessed as downregulation of hTERT mRNA expression at 23 uM by RT-PCR analysis; type: cell-based; conditions: HCT-116, TDE = time-dependent effect
Nucleic Acid [27] = experiment: Decrease of c-MYC G-quadruplex DNA-mediated c-MYC expression in exon1 in human CA46 cells at 19.4 uM at 6 hrs by exon-specific assay; type: cell-based
Nucleic Acid [28] = experiment: Binding affinity to PDGFRbeta G-quadruplex DNA in human HCT116 cells assessed as change in PDGFRbeta mRNA expression at 23 uM up to 48 hrs by RT-PCR analysis; type: cell-based; conditions: HCT-116
Nucleic Acid [29] = experiment: Binding affinity to VEGFA G-quadruplex DNA in human HCT116 cells assessed as change in VEGFA mRNA expression at 23 uM up to 48 hrs by RT-PCR analysis; type: cell-based; conditions: HCT-116
Nucleic Acid [30] = experiment: Decrease of c-MYC G-quadruplex DNA-mediated c-MYC expression in exon1 in human CA46 cells at 19.4 uM at 24 hrs by exon-specific assay; type: cell-based

CCN(CC)CCNc1c2ccccc2nc2c1[nH]c1ccccc12
ΔTm (Nucleic Acid [1]): 5.2 °C | IC50 (HCT-116 [2]): 0.11 µM | IC50 (Raji): 0.7 µM | IC50 (CA46): 10 µM

CN(C)CCCn1c2ccccc2c2nc3ccccc3c(N3CCN(CCN(C)C)CC3)c21
Activity (Nucleic Acid [3]): Active | Activity (Nucleic Acid [4]): Active | Activity (Nucleic Acid [5]): Active | ΔTm (Nucleic Acid [1]): 16.5 °C | IC50 (HCT-116 [2]): 3.4 µM | Activity (Nucleic Acid [6]): Active | IC50 (HCT-116 [7]): 31 µM | Activity (Nucleic Acid [8]): inactive | Activity (Nucleic Acid [9]): Active | Activity (Nucleic Acid [10]): inactive | Activity (Nucleic Acid [11]): Active | IC50 (Raji): 3.1 µM | IC50 (CA46): 2.8 µM | Activity (Nucleic Acid [12]): Active | Activity (HCT-116 [13]): Active | Activity (Nucleic Acid [14]): inactive | Activity (Nucleic Acid [15]): Active | Activity (Nucleic Acid [16]): inactive | Activity (Nucleic Acid [17]): Active | Activity (Nucleic Acid [18]): inactive | Activity (Nucleic Acid [19]): inactive | Activity (Nucleic Acid [20]): inactive | Activity (Nucleic Acid [21]): inactive | Activity (Nucleic Acid [22]): Active

COCCCN1CCN(c2c3ccccc3nc3c2[nH]c2ccccc23)CC1
ΔTm (Nucleic Acid [1]): 6.3 °C | IC50 (HCT-116 [2]): 6.3 µM | IC50 (Raji): 21.3 µM

c1ccc2c(N3CCNCC3)c3[nH]c4ccccc4c3nc2c1
ΔTm (Nucleic Acid [1]): 6.7 °C | IC50 (HCT-116 [2]): 4.3 µM | IC50 (Raji): 33.9 µM

c1ccc2c(-c3ccc(CCN4CCOCC4)cc3)c3[nH]c4ccccc4c3nc2c1
ΔTm (Nucleic Acid [1]): 1.9 °C | IC50 (HCT-116 [2]): > 100 µM | IC50 (Raji): > 100 µM

CN(C)CCN1CCN(c2c3cc(-c4ccc(F)c(F)c4)ccc3nc3c2[nH]c2ccccc23)CC1
ΔTm (Nucleic Acid [1]): 6.5 °C | IC50 (HCT-116 [2]): 3.7 µM | IC50 (Raji): 5.8 µM

c1ccc2c(N3CCN(CCN4CCOCC4)CC3)c3[nH]c4ccccc4c3nc2c1
ΔTm (Nucleic Acid [1]): 5.9 °C | IC50 (HCT-116 [2]): 9.1 µM | IC50 (Raji): 52.9 µM

CN1CCN(c2c3ccccc3nc3c2[nH]c2ccccc23)CC1
ΔTm (Nucleic Acid [1]): 3 °C | IC50 (HCT-116 [2]): 3.5 µM | IC50 (Raji): 5.44 µM

CN(C)CCCN1CCN(c2c3ccccc3nc3c2[nH]c2ccccc23)CC1
ΔTm (Nucleic Acid [1]): 11.4 °C | IC50 (HCT-116 [2]): 0.9 µM | IC50 (Raji): 11.8 µM

OCCCN1CCN(c2c3ccccc3nc3c2[nH]c2ccccc23)CC1
ΔTm (Nucleic Acid [1]): 1.3 °C | IC50 (HCT-116 [2]): 2.4 µM | IC50 (Raji): > 100 µM

CN(C)CCN1CCN(c2c3ccccc3nc3c2[nH]c2ccccc23)CC1
ΔTm (Nucleic Acid [1]): 6.7 °C | IC50 (HCT-116 [2]): 0.97 µM | Activity (Nucleic Acid [23]): Active | Activity (Nucleic Acid [24]): inactive | Activity (Nucleic Acid [25]): Active | IC50 (HCT-116 [7]): 23 µM | Activity (Nucleic Acid [8]): inactive | Activity (Nucleic Acid [9]): Active | IC50 (Raji): 2.33 µM | IC50 (CA46): 19.4 µM | Activity (Nucleic Acid [26]): tde | Activity (Nucleic Acid [27]): inactive | Activity (Nucleic Acid [15]): Active | Activity (Nucleic Acid [28]): Active | Activity (Nucleic Acid [29]): Active | Activity (Nucleic Acid [18]): inactive | Activity (Nucleic Acid [30]): inactive

CN(C)CCCn1c2ccccc2c2nc3ccccc3c(N3CCN(C)CC3)c21
ΔTm (Nucleic Acid [1]): 2.8 °C | IC50 (HCT-116 [2]): 2.98 µM | IC50 (Raji): 7.03 µM

CN(C)CCN1CCN(c2c3cc(-c4ccncc4)ccc3nc3c2[nH]c2ccccc23)CC1
ΔTm (Nucleic Acid [1]): 8.6 °C | IC50 (HCT-116 [2]): 20.9 µM | IC50 (Raji): 45 µM

c1ccc2c(N3CCN(CCN4CCCCC4)CC3)c3[nH]c4ccccc4c3nc2c1
ΔTm (Nucleic Acid [1]): 8.8 °C | IC50 (HCT-116 [2]): 0.5 µM | IC50 (Raji): 56.1 µM

CCN(CC)CCN1CCN(c2c3ccccc3nc3c2[nH]c2ccccc23)CC1
ΔTm (Nucleic Acid [1]): 10.3 °C | IC50 (HCT-116 [2]): 3.4 µM | IC50 (Raji): 26 µM

CN(C)CCN1CCN(c2c3cc(-c4ccc(CCN5CCOCC5)cc4)ccc3nc3c2[nH]c2ccccc23)CC1
ΔTm (Nucleic Acid [1]): 13.1 °C | IC50 (HCT-116 [2]): 3.8 µM | IC50 (Raji): 10.8 µM
